Assay results taken from ChEMBL document CHEMBL1123156 (J Med Chem, 1986).

What was measured:
[1] = target: T1, Cholesterol side-chain cleavage enzyme, mitochondrial (cytochrome P450scc) (Bos taurus, UniProt P00189); assay: Inhibition of Bovine adrenal cholesterol side chain cleavage cytochrome P450 at 50 ug/mL; details: cattle
T1 sequence (P00189 whole entry): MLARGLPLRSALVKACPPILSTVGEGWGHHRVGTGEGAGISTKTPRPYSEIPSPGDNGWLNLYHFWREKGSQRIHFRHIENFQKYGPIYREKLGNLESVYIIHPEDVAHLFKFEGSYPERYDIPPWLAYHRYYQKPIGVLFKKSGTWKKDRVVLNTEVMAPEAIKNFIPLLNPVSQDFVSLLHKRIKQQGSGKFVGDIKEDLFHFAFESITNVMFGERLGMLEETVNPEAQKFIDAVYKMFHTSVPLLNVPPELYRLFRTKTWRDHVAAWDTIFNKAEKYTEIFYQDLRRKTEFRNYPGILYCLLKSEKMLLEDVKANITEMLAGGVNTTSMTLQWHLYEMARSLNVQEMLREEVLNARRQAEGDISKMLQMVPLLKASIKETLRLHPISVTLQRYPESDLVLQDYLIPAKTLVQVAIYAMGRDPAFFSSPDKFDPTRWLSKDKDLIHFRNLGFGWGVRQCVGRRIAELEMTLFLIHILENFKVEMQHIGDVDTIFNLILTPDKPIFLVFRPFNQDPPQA
In short: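 Bovine adrenal CSCC enzyme (cholesterol to pregnenolone) preparation. Inhibitor at 50 μg/mL, the highest concentration tested. Result is percent inhibition relative to uninhibited control, as the mean of two determinations (variability <10%).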

Aromatase [2] = target: T2, Aromatase (Homo sapiens, UniProt P11511)
T2 sequence (P11511 whole entry): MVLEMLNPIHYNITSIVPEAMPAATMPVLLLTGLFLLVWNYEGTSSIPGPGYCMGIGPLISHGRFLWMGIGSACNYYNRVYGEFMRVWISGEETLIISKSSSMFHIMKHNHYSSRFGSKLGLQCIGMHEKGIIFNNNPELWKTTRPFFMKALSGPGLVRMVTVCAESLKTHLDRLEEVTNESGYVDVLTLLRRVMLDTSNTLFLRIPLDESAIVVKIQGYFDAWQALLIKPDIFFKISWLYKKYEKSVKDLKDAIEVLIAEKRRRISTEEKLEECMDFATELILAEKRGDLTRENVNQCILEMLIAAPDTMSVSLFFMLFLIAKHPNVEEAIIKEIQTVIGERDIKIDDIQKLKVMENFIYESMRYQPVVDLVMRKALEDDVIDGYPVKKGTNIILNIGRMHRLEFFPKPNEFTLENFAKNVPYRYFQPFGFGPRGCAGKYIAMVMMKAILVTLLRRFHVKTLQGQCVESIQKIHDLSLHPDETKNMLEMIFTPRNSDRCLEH

Aromatase [3] = target: T2, Aromatase; remark: listed apart in the source
Aromatase [4] = target: T2, Aromatase; remark: listed apart in the source
Aromatase [5] = target: T2, Aromatase; assay: Inhibition of Cytochrome P450 19A1 at 20 ug/mL
In short: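 Human placental aromatase preparation. Inhibitor at 20 μg/mL. Result is percent inhibition of androgen aromatization relative to control.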

Row | Compound | inhibition at 50 ug/mL [1] [%] | IC50 (Aromatase [2]) [µM] | IC50 (Aromatase [3]) [µM] | Ki (Aromatase [4]) [µM] | inhibition at 20 µg/mL (Aromatase [5]) [%]
1 | CCC1(c2ccc(N)cc2)CCC(=O)NC1=O (stereo not given) [AMINOGLUTETHIMIDE] | 83 |  |  |  | 
2 | CN1C(=O)CC(C)(c2ccc(N)cc2)C1=O (stereo not given) | 30 | 10 | 15.7 | 1.75 | 
3 | NC(=O)CCc1ccc([N+](=O)[O-])cc1 | 28 |  |  |  | 8
4 | CN1C(=O)CC(c2ccc(N)cc2)C1=O (stereo not given) | 30 | 10 | 16.6 | 1.75 | 
5 | Nc1ccc(C2CC(=O)NC2=O)cc1 (stereo not given) | 30 | 10.2 | 20 |  | 
6 | NC(=O)CCc1ccc(N)cc1 | 19 |  |  |  | 38
7 | CCC1(c2ccc(N)cc2)CC(=O)NC1=O (stereo not given) | 38 | 8.4 | 13.5 | 1 | 
8 | CC1(c2ccc(N)cc2)CC(=O)NC1=O (stereo not given) | 0 | 10 | 12.5 | 0.8 | 
9 | CCC1(c2ccc(N)cc2)CC(=O)N(C)C1=O (stereo not given) | 0 |  |  |  | 
